Assays:
CCRF-CEM = assay: Cytotoxicity against human CEM cells; format: functional, cell-based
In short: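 CEM human leukaemia cells kept in RPMI 1640 with 10% FBS, 2 mM glutamine, penicillin/streptomycin, 37 °C, 5% CO2. Exponentially growing cells seeded at 2×10^4 per well with various drug concentrations, 72 h at 37 °C; tetrazolium dye (CellTiter 96 AQueous One) then added for 2 h, absorbance read at 492 nm. IC50 averaged from two experiments.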

[1] = Inhibition of pig brain GSK3alpha/beta; parameters: species or system Sus scrofa
In short: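 GSK-3α/β purified from porcine brain, diluted 1/100 in 1 mg/ml BSA, 10 mM DTT. Assayed in buffer A (pH 7.5, with heparin) with GS-1 peptide (5 µl of 40 µM) as substrate and 15 µM [γ-33P]ATP, 30 µl final, 30 min at 30 °C. Detection by P81 phosphocellulose paper binding, phosphoric acid washes, scintillation counting. IC50 averaged from two experiments; DMSO controls.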

[2] = Inhibition of starfish CDK1/cyclin B; parameters: species or system Marthasterias glacialis
In short: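 CDK1/cyclin B taken from M-phase starfish (Marthasterias glacialis) oocytes and affinity-purified on p9CKShs1-sepharose beads, eluted with free p9CKShs1. Assayed in buffer C with 1 mg/ml histone H1 and 15 µM [γ-33P]ATP, 30 µl final, 10 min at 30 °C. Detection by P81 phosphocellulose paper binding and scintillation counting. IC50 averaged from two experiments.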

[3] = Inhibition of recombinant CDK5/p25 expressed in Escherichia coli
In short: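 Recombinant CDK5 and p25 expressed in E. coli as GST fusions, purified on glutathione-agarose and mixed in equal amounts. Assayed in buffer C with 1 mg/ml histone H1 and 15 µM [γ-33P]ATP, 30 µl final, 10 min at 30 °C. Detection by P81 phosphocellulose paper binding and scintillation counting. IC50 averaged from two experiments.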

| Structure (SMILES) | IC50 (CCRF-CEM) [µM] | IC50 [1] [µM] | IC50 [2] [nM] | IC50 [3] [nM] |
| --- | --- | --- | --- | --- |
| CN(C)CCOc1ccc(-c2cncc(-c3cc4ccccc4n3CCN(C)C)c2)cc1 | 7.97 | > 10 | > 10000 | – |
| Oc1ccc2[nH]c(-c3cncc(-c4cc5cc(O)ccc5[nH]4)c3)cc2c1 | 7.99 | 30 | 540 | 1200 |
| CN(C)CCOc1ccc(-c2cncc(-c3cc4cc(O)ccc4[nH]3)c2)cc1 | 12.3 | 4.6 | 3600 | 6700 |
| CN(C)CCCn1c(-c2cncc(-c3cc4cc(O)ccc4[nH]3)c2)cc2cc(O)ccc21 | 14.2 | > 10 | > 10000 | – |
| CN(C)CCOc1ccc(-c2cncc(-c3cc4cc(O)ccc4n3CCN(C)C)c2)cc1 | 31.9 | > 10 | > 10000 | – |
| Oc1ccc(-c2cncc(-c3cc4ccccc4[nH]3)c2)cc1 | 4.67 | > 100 | 700 | 900 |
| CN(C)CCCOc1ccc(-c2cncc(-c3cc4ccccc4[nH]3)c2)cc1 | 5.4 | 31 | 900 | 1000 |
| CN(C)CCOc1ccc(-c2cncc(-c3cc4ccccc4[nH]3)c2)cc1 | 9.02 | 4.8 | 2500 | 3100 |
| Oc1ccc(-c2cncc(-c3cc4cc(O)ccc4[nH]3)c2)cc1 | 14.5 | 40 | 310 | 1500 |
| CN(C)CCCn1c(-c2cncc(-c3cc4cc(O)ccc4n3CCCN(C)C)c2)cc2cc(O)ccc21 | 11.1 | > 10 | > 10000 | – |
| CN(C)CCn1c(-c2cncc(-c3cc4cc(O)ccc4[nH]3)c2)cc2cc(O)ccc21 | 5.76 | > 10 | > 10000 | – |
| CN(C)CCCOc1ccc(-c2cncc(-c3cc4cc(O)ccc4n3CCCN(C)C)c2)cc1 | 12.7 | > 10 | > 10000 | – |
| CN(C)CCCOc1ccc(-c2cncc(-c3cc4cc(O)ccc4[nH]3)c2)cc1 | 5.35 | 3.8 | 1900 | 5000 |
| CN(C)CCCOc1ccc(-c2cncc(-c3cc4ccccc4n3CCCN(C)C)c2)cc1 | 4.19 | > 10 | > 10000 | – |
| CN(C)CCn1c(-c2cncc(-c3cc4cc(O)ccc4n3CCN(C)C)c2)cc2cc(O)ccc21 | 14.8 | > 10 | > 10000 | – |

From ChEMBL document CHEMBL1157207, “Synthesis of 3,5-bis(2-indolyl)pyridine and 3-[(2-indolyl)-5-phenyl]pyridine derivatives as CDK inhibitors and cytotoxic agents” (Bioorg Med Chem, 2008)
